Data reported in ChEMBL document CHEMBL4837261, “Optimization of TopoIV Potency, ADMET Properties, and hERG Inhibition of 5-Amino-1,3-dioxane-Linked Novel Bacterial Topoisomerase Inhibitors: Identification of a Lead with In Vivo Efficacy against MRSA” (J Med Chem, 2021).
Converted amounts (≈) assume the structure as drawn.

What was measured:
[1] = Cmax in ICR (CD-1) mouse at 50 mg/kg, po measured up to 1440 mins by LC-MS/MS analysis; assay type: ADME, organism-based; design: route oral, dose 50 mg/kg, time <=1440; settings: in vivo
How it was run: (§1)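 Male ICR (CD-1) mice, 22 ± 2 g, given the free base in DMSO/Solutol HS-15/0.9% NaCl (5/5/90, v/v/v), IV at 10 mg/kg or PO at 50 mg/kg; 24 mice per route, three per timepoint. Plasma was taken by cardiac puncture at 3–1440 min (IV) or 10–1440 min (PO), measured by LC-MS/MS, and parameters were derived by noncompartmental analysis.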

Staphylococcus aureus [2] = experiment: Antibacterial activity against methicillin-resistant Staphylococcus aureus USA300 by CLSI method; assay type: functional
Enterobacter cloacae = experiment: Antibacterial activity against Enterobacter cloacae isolates by CLSI method; assay type: functional
CYP2C19 = CYP2C19 (Homo sapiens, UniProt P33261); experiment: Inhibition of CYP2C19 (unknown origin) at 10 uM relative to control; assay type: ADME
[3] = Metabolic stability in human microsomes assessed as half life; assay type: ADME, Microsome
How it was run: (§2)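 Run at RTI International. Covers plasma protein binding (mouse, human; percent free), CACO-2 permeability and efflux, and microsomal stability (mouse and human microsomes) giving half-life.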

Cytochrome P450 2C8 = Cytochrome P450 2C8 (Homo sapiens, UniProt P10632); experiment: Inhibition of CYP2C8 (unknown origin); assay type: ADME
CYP2C9 = CYP2C9 (Homo sapiens, UniProt P11712); experiment: Inhibition of CYP2C9 (unknown origin) at 10 uM relative to control; assay type: ADME
[4] = target: 5-hydroxytryptamine receptor 2B (Homo sapiens) (UniProt P41595); experiment: Displacement of [3H]Lysergic acid diethylamide from human recombinant 5HT2B receptor expressed in CHO-K1 cells at 100 uM by radioligand binding assay; assay type: cell-based
[5] = Permeability of the compound from apical to basolateral side in human Caco-2 cells; assay type: ADME, cell-based; settings: read-out: permeability
hERG (KCNH2) = hERG (KCNH2) (Homo sapiens, UniProt Q12809); experiment: Inhibition of recombinant human ERG expressed in CHO-K1 cells at 100 uM at -80 mV holding potential tail current by automated Qpatch clamp assay relative to control; assay type: ADME, cell-based; settings: CHO-K1 cells expressing recombinant human ERG
[6] = Volume of distribution at steady state in ICR (CD-1) mouse at 10 mg/kg, iv measured up to 1440 mins by LC-MS/MS analysis; assay type: ADME, organism-based; settings: in vivo, read-out: Vdss
How it was run: (§3)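 Male ICR (CD-1) mice, 22 ± 2 g, given free base in DMSO/Solutol HS-15/0.9% NaCl (5/5/90) at 50 mg/kg PO or 10 mg/kg IV. Three mice per timepoint, 8 timepoints. Plasma taken by cardiac puncture at 10–1440 min (PO) or 3–1440 min (IV). Measured by LC-MS/MS, with parameters from noncompartmental analysis.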

Enterococcus faecalis = experiment: Antibacterial activity against vancomycin-resistant Enterococcus faecalis by CLSI method; assay type: functional
Pseudomonas aeruginosa = experiment: Antibacterial activity against Pseudomonas aeruginosa isolates by CLSI method; assay type: functional
Cytochrome P450 2C19 = Cytochrome P450 2C19 (Homo sapiens, UniProt P33261); experiment: Inhibition of CYP2C19 (unknown origin); assay type: ADME
Enterococcus faecium = experiment: Antibacterial activity against vancomycin-resistant Enterococcus faecium by CLSI method; assay type: functional
Staphylococcus aureus [7] = experiment: Antibacterial activity against Staphylococcus aureus harbouring GyrA D83N mutant by CLSI method; assay type: functional
Kv4.3 (KCND3) = Kv4.3 (KCND3) (Homo sapiens, UniProt Q9UK17); experiment: Inhibition of recombinant human Kv4.3 expressed in human HEK293 cells at 100 uM measured at end current by automated Qpatch clamp assay relative to control; assay type: ADME, cell-based; settings: HEK293 cells expressing recombinant human Kv4.3
[8] = Permeability of the compound from basolateral to apical side in human Caco-2 cells; assay type: ADME, cell-based; settings: read-out: permeability; how it was run: as §2
[9] = AUClast in ICR (CD-1) mouse at 50 mg/kg, po measured up to 1440 mins by LC-MS/MS analysis; assay type: ADME, organism-based; design: route oral, dose 50 mg/kg, time <=1440; settings: in vivo; how it was run: as §1
Staphylococcus aureus [10] = experiment: Antibacterial activity against methicillin-resistant Staphylococcus aureus ATCC 33591 infected in iv dosed CD1 mouse model of septicemia assessed as mouse survival at 25 to 50 mg/kg, iv administered 0.5 to 3.5 hrs post injection measured for 7 days relative to control; assay type: functional; settings: dose 25-50 mg/kg; time 7 day
Cytochrome P450 2B6 = Cytochrome P450 2B6 (Homo sapiens, UniProt P20813); experiment: Inhibition of CYP2B6 (unknown origin); assay type: ADME
[11] = Clearance in ICR (CD-1) mouse at 10 mg/kg, iv measured up to 1440 mins by LC-MS/MS analysis; assay type: ADME, organism-based; settings: in vivo; how it was run: as §1
CYP2C8 = CYP2C8 (Homo sapiens, UniProt P10632); experiment: Inhibition of CYP2C8 (unknown origin) at 10 uM relative to control; assay type: ADME
[12] = Tmax in ICR (CD-1) mouse at 50 mg/kg, po measured up to 1440 mins by LC-MS/MS analysis; assay type: ADME, organism-based; settings: in vivo; how it was run: as §3
[13] = Kinetic solubility of the compound at pH 7.4 buffer; assay type: physicochemical; settings: read-out: Kinetic_solubility
How it was run: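 Kinetic aqueous solubility was measured in buffer at pH 7.4.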

Streptococcus pyogenes = experiment: Antibacterial activity against Streptococcus pyogenes isolates by CLSI method; assay type: functional
[14] = Metabolic stability in CD1 mouse microsomes assessed as half life; assay type: ADME, Microsome
[15] = target: DNA gyrase (Staphylococcus aureus) (UniProt P0A0K8+P20831); experiment: Inhibition of Staphylococcus aureus DNA Gyrase assessed as reduction in supercoiling pBR322 DNA by measuring induction of double strand breaks by ethidium bromide staining based agarose gel electrophoresis; assay type: protein-complex assay; settings: dose 1-100 µM
How it was run: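 Gyrase-mediated cleavage of negatively supercoiled pBR322 ran for 30 min at 37 °C with compound at 0.5–200 μM. Single- and double-strand break products were quantified from gel lane fluorescence, corrected for differential emission of supercoiled versus linear DNA.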

DNA gyrase = DNA gyrase (Staphylococcus aureus, UniProt P0A0K8+P20831, D83N); experiment: Inhibition of Staphylococcus aureus DNA Gyrase D83N mutant assessed as reduction in supercoiling pBR322 DNA by measuring relaxation by bromophenol blue staining based TAE gel method
[16] = AUClast in ICR (CD-1) mouse at 10 mg/kg, iv measured up to 1440 mins by LC-MS/MS analysis; assay type: ADME, organism-based; design: route intravenous, dose 10 mg/kg, time <=1440; settings: in vivo; how it was run: as §1

Chain of Cytochrome P450 2C19 (P33261 whole entry): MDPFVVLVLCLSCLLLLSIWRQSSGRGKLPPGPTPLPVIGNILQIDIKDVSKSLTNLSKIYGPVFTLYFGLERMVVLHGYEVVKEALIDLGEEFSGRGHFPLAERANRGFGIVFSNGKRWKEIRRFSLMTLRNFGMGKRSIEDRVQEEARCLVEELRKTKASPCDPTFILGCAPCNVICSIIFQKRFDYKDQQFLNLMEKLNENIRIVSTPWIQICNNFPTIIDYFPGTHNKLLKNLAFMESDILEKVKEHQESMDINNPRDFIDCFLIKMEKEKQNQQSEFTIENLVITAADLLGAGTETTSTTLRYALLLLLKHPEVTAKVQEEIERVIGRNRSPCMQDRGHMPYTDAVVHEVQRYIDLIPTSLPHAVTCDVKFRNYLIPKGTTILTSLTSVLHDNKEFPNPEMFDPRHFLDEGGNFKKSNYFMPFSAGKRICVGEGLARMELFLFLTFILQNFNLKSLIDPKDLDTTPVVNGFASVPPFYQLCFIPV
Chain of CYP2C19 (P33261 whole entry): as above
Chain of Kv4.3 (KCND3) (Q9UK17 whole entry): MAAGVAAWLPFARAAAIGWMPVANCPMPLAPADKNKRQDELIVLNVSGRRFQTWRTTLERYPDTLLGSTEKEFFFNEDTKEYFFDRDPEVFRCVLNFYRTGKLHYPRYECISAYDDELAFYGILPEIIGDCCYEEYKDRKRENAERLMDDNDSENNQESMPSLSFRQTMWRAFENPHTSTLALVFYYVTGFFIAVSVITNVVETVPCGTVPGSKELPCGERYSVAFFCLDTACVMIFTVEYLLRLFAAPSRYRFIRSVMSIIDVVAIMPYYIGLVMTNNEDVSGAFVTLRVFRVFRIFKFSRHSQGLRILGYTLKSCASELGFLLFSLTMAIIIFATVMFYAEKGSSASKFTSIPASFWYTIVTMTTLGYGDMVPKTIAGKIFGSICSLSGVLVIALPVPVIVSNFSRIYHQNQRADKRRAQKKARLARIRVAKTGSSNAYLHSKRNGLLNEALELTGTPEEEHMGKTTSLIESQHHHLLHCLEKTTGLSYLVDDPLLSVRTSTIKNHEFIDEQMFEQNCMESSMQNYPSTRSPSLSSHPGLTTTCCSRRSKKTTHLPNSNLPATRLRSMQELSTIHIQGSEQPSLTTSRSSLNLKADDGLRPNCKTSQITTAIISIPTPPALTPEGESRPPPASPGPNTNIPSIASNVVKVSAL
Chain of CYP2C9 (P11712 whole entry): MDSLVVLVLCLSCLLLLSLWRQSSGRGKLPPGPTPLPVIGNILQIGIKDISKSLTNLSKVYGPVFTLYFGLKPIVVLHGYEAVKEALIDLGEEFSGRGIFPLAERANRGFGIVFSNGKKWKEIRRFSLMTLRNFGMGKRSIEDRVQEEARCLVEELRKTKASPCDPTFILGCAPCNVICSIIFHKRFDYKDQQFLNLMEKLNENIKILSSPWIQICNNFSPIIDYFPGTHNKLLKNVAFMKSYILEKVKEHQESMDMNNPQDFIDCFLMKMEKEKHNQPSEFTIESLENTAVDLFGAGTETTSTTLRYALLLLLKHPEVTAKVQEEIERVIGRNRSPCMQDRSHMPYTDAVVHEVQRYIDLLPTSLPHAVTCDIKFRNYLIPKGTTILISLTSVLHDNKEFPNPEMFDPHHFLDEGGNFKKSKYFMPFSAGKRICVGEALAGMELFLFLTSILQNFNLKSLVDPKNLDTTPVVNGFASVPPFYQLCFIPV
Chain of 5-hydroxytryptamine receptor 2B (Homo sapiens) (P41595 whole entry): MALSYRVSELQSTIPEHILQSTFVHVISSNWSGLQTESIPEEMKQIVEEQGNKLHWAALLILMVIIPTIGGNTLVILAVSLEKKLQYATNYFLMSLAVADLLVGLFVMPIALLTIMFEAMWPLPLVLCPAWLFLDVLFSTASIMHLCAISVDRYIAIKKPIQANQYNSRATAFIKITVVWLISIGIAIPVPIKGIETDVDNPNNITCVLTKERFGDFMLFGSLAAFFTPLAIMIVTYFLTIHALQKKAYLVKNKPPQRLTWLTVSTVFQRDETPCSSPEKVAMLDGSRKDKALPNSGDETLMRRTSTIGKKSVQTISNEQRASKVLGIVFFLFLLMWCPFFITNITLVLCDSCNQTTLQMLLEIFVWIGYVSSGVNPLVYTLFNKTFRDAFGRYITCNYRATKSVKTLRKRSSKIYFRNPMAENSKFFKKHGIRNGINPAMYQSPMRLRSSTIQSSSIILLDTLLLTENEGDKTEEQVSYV
Chain of hERG (KCNH2) (Q12809 whole entry): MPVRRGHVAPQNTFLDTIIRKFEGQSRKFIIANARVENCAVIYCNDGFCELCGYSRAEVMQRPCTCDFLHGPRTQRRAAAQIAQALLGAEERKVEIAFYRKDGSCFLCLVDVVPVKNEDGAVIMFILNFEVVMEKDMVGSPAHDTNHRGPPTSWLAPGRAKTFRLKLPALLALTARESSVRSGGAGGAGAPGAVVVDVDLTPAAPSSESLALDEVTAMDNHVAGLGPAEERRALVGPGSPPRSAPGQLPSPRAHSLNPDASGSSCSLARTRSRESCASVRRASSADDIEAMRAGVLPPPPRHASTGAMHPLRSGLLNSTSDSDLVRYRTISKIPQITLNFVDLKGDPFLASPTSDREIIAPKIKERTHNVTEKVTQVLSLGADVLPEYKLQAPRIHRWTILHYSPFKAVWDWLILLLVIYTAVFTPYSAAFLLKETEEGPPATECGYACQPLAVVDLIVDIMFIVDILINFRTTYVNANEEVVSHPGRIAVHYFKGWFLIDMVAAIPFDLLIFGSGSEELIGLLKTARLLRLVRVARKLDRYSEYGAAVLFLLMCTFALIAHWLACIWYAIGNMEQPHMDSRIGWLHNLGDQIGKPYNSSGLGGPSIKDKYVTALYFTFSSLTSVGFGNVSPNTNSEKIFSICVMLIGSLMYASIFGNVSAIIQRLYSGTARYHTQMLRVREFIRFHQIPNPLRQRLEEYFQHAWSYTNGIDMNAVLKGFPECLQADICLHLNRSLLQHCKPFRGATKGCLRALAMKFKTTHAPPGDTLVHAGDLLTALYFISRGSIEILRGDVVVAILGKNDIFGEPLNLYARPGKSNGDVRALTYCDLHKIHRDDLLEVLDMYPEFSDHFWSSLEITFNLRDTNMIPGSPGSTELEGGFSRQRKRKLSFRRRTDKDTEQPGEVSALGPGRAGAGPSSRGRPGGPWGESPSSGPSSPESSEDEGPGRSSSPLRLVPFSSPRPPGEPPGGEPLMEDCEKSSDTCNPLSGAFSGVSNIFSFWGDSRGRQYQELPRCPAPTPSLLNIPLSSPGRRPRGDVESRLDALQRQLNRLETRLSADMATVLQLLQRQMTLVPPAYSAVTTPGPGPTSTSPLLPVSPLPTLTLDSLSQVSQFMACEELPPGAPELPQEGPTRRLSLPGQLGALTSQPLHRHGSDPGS
Chain of Cytochrome P450 2C8 (P10632 whole entry): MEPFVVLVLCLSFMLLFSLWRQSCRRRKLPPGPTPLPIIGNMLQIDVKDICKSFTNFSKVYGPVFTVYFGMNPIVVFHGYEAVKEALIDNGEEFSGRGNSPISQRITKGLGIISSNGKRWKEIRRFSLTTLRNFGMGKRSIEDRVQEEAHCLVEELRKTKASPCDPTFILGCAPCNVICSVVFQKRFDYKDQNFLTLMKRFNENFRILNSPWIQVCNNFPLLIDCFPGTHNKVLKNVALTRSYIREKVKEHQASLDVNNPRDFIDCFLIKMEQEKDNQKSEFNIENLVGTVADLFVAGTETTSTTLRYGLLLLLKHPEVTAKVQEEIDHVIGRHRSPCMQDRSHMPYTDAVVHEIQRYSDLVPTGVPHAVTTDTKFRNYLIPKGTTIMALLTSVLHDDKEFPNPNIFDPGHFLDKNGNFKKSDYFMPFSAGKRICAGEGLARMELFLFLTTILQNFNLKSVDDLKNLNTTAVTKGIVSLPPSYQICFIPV
Chain of CYP2C8 (P10632 whole entry): as above
Chain of Cytochrome P450 2B6 (P20813 whole entry): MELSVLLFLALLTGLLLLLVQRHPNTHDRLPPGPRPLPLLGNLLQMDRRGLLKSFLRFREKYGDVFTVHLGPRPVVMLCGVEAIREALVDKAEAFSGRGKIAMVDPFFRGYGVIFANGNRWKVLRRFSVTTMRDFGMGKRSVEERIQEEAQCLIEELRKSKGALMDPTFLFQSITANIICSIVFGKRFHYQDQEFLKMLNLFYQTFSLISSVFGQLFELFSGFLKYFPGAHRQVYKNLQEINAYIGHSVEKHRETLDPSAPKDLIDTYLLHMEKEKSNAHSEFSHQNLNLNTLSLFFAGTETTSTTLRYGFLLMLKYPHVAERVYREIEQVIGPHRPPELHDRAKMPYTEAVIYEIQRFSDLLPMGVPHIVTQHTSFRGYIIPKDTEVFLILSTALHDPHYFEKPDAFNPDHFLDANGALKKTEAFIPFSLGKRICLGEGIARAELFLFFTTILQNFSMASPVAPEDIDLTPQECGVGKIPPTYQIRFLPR

## COc1ccc2ncc(F)c(C[C@H](O)[C@H]3OC[C@H](NCc4cc5c(nn4)OCCS5)CO3)c2n1
[1]
  Cmax: 7020 ng/mL
Staphylococcus aureus [2]
  MIC: 0.25 µg/mL (≈ 0.511 µM)
Enterobacter cloacae
  MIC50: > 64 µg/mL
CYP2C19
  inhibition at 10 µM: > 50%
[3]
  half-life: 94 min
Cytochrome P450 2C8
  IC50: > 10 µM
CYP2C9
  inhibition at 10 µM: > 50%
[4]
  inhibition: > 45%
[5]
  Papp A→B: 5.68 ×10⁻⁶ cm/s
hERG (KCNH2)
  inhibition at 100 µM: < 25%
[6]
  Vd: 1 L/kg
Enterococcus faecalis
  MIC50: 0.25 µg/mL (≈ 0.511 µM)
  MIC90: 1 µg/mL (≈ 2.04 µM)
Pseudomonas aeruginosa
  MIC50: > 64 µg/mL
Cytochrome P450 2C19
  IC50: > 10 µM
Enterococcus faecium
  MIC50: 0.25 µg/mL (≈ 0.511 µM)
  MIC90: 1 µg/mL (≈ 2.04 µM)
Staphylococcus aureus [7]
  MIC: 4 µg/mL (≈ 8.17 µM)
Kv4.3 (KCND3)
  inhibition at 100 µM: < 25%
[8]
  Papp B→A: 81.2 ×10⁻⁶ cm/s
[9]
  AUC(0-t) at 24 h: 5910 ng·h/mL
Staphylococcus aureus [10]
  Survival: 100%
Cytochrome P450 2B6
  IC50: > 10 µM
[11]
  clearance: 69 mL/min/kg
CYP2C8
  inhibition at 10 µM: > 50%
[12]
  Tmax: 10.2 min
[13]
  solubility kinetic: 61.4 µM (≈ 30.1 µg/mL)
Streptococcus pyogenes
  MIC50: 0.5 µg/mL (≈ 1.02 µM)
[14]
  half-life: 52 min
[15]
  Activity: Dose-Dependent Effect
DNA gyrase
  IC50: 15 µM
[16]
  AUC(0-t) at 24 h: 2400 ng·h/mL
